For three molecules, Activity results are on record in ChEMBL document CHEMBL4251722, “Identification of Ingol and Rhamnofolane Diterpenoids from Euphorbia resinifera and Their Abilities to Induce Lysosomal Biosynthesis” (2018).

Assay [1] concerns HeLa. Nature of the assay: Up regulation of cathepsin B mRNA expression in human HeLa cells at 40 uM after 3 hrs by TRIzol dye based qRT-PCR analysis. It counts as functional, cell-based. In general terms: Quantitative PCR measures a nucleic acid by following its amplification.
Assay [2] has as its system HeLa. In words: Induction of lysosomal biosynthesis in human HeLa cells assessed as increase in staining intensity at 40 uM by LysoTracker Red DND-99 staining based assay. It is filed as functional, cell-based. The settings on record: TDE = time-dependent effect. An outline of the steps: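 Time course in HeLa cells at 40 μM over five treatment intervals, followed by LysoTracker Red staining. Output is fold induction of staining versus DMSO control. n = 3 independent experiments.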

Assay [3] has as its system HeLa. Nature of the assay: Up regulation of cathepsin A mRNA expression in human HeLa cells at 40 uM after 3 hrs by TRIzol dye based qRT-PCR analysis. It counts as functional, cell-based.
For assay [4], the system named is HeLa. Nature of the assay: Induction of lysosomal biosynthesis in human HeLa cells assessed as increase in staining intensity after 3 hrs by LysoTracker Red DND-99 staining based assay. It is filed as functional, cell-based. An outline of the steps: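 HeLa cells exposed 3 h to 10, 20, 40 and 60 μM test agent, then stained with LysoTracker Red. Lysosome induction is read as fold of LysoTracker Red signal over the DMSO negative control, with HEP-14 as positive control. Three independent experiments.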

Assay [5] deals with HeLa. In words: Up regulation of LAMP1 mRNA expression in human HeLa cells at 40 uM after 3 hrs by TRIzol dye based qRT-PCR analysis. It counts as functional, cell-based.
Assay [6] concerns HeLa. In words: Up regulation of ATP6V0E1 mRNA expression in human HeLa cells at 40 uM after 3 hrs by TRIzol dye based qRT-PCR analysis. It counts as functional, cell-based.
For assay [7], the system named is HeLa. Nature of the assay: Induction of lysosomal biosynthesis in human HeLa cells assessed as increase in staining intensity at 40 uM after 3 hrs by LysoTracker Red DND-99 staining based assay relative to control. It counts as functional. The essentials:
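HeLa cells given 40 μM for 3 h, then LysoTracker Red staining. Signal intensity is quantified as fold induction relative to DMSO-treated cells. HEP-14 at 40 μM is the positive control. Independent triplicates.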

Active and inactive are the calls of the source. The calls are words filed in the database; no cut-off is given here.

With `COc1ccc(CC(=O)O[C@@H]2/C(C)=C/[C@@]34O[C@@]3(C[C@H](C)[C@@H]4OC(C)=O)C(=O)[C@H](C)[C@H](OC(C)=O)[C@@H]3[C@H]([C@@H]2OC(C)=O)C3(C)C)cc1`, the outcome with HeLa [1], in the assay with HeLa [3], in the assay on HeLa [5] and with HeLa [6] was Active. In addition, the figures for the Activity result in the assay on HeLa [2], with HeLa [4] and with HeLa [7] were “Tde”, “Dose-dependent effect” and 140.7%, respectively.
Turning to `COc1ccc([C@H](O)C(=O)O[C@@H]2/C(C)=C/[C@@]34O[C@@]3(C[C@@](C)(O)[C@@H]4OC(C)=O)C(=O)[C@H](C)[C@H](OC(C)=O)[C@@H]3[C@H]([C@@H]2OC(C)=O)C3(C)C)cc1`, the result with HeLa [1], in the assay on HeLa [3], in the assay with HeLa [5] and in the assay with HeLa [6] was Active. Also, the Activity entry is “Tde” with HeLa [2], “Dose-dependent effect” with HeLa [4] and 143.5% in the assay on HeLa [7].
Consider `COc1ccc([C@H](O)C(=O)O[C@@H]2/C(C)=C/[C@@]34O[C@@]3(C[C@H](C)[C@@H]4OC(C)=O)C(=O)[C@H](C)[C@H](OC(C)=O)[C@@H]3[C@H]([C@@H]2OC(C)=O)C3(C)C)cc1`, for which the result in the assay with HeLa [1], in the assay on HeLa [3], in the assay on HeLa [5] and in the assay on HeLa [6] was Active. For the same molecule, the results for the Activity entry with HeLa [2], in the assay on HeLa [4] and in the assay with HeLa [7] were “Tde”, “Dose-dependent effect” and 155.9%, respectively.
